Most compounds without a hit are left out; they make up all but 2.3% or so of the library.
Pemphigus Ab inh: inhibitors of pemphigus antibody binding to human desmoglein-3; binding (percent of control), % at 10 µM; DSG3-coupled beads, scFv-anti-DSG3-GFP binding, flow cytometry; active compounds read low; hit rate 0.48% among 310,000; AID 588358;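 active = binding more than 3 SD below its plate's average and above zero; inconclusive = below that plate limit but binding exactly zero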;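 note: hits lower antibody fragment binding to DSG3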
CHT block: inhibits the human high affinity choline transporter; CHT-expressing cells, membrane potential dye, choline response; active compounds read low; Q9GZV3; B-score at 10 µM; hit rate 0.86% among 310,000;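 active = B-score over 3 SD under the library average, and starting fluorescence ratio not unusually high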;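 note: choline stimulus applied at its EC90 after an EC20 pre-addition; B-score computed on integrated fluorescence ratio after choline addition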
Target sequence (Q9GZV3 whole entry, looked up): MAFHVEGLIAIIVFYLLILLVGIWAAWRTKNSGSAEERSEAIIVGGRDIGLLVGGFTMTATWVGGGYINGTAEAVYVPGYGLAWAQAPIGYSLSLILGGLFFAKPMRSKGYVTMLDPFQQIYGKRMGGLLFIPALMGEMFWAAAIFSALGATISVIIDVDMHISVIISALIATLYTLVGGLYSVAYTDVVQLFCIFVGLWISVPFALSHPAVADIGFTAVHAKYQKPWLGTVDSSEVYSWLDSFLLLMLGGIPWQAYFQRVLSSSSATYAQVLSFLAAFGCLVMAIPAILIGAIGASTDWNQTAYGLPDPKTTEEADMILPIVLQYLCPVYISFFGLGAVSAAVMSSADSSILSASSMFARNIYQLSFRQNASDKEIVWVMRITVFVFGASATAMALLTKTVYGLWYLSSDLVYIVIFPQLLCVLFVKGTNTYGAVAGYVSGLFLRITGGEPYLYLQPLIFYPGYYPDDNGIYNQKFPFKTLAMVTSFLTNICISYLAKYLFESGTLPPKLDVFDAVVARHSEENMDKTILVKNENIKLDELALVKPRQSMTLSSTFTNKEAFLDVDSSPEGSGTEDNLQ
GPR7 antagonist: human neuropeptides B/W receptor 1 antagonism | GPR7-expressing cells, fluorescence antagonist assay | hit rate 1.1% among 290,000 | P48145 | inhibition, % at 4.4 µM; in the data active = inhibition above about 16%, passing the limit was not always enough;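 note: cells stimulated with the agonist NPW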
CHT PAM: human CHT allosteric activation. hit rate 0.49% among 310,000. CHT-expressing cells, membrane potential dye, choline EC20; active compounds read high; LV-AA mutant CHT in HEK293 cells. AID 488977. Q9GZV3. B-score at 10 µM;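 active = initial fluorescence not abnormally high and integrated response B-score, plate-corrected, over 3 SD above library mean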
T cell modulator: modulates CD8 T cell binding to vesicles; 2C CD8+ T cell-vesicle binding, flow cytometry; active compounds read low; response (vesicle binding), % at 7 µM; hit rate 0.068% among 330,000; AID 2052;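 active = response, share of CD8 T cells binding vesicles, and their 90th percentile fluorescence all below set limits, cut at about 80% in these data, passing the limit was not always enough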;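 note: values below 100% mean blocked vesicle binding to the CD8+ T cells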
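Also added: QL9-peptide-loaded Drosophila micro-vesicles bearing Ld, ICAM-1 and B7-1; Test system: purified 2C TCR transgenic mouse naive CD8+ T cells; Measured by: cytometric PE anti-B7-1 and Alexa647 anti-CD8 signals after 1% paraformaldehyde fixation; Timing: binding step 1.5 h, 37 °C, antibody labelling 20 min, ice.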
pCIP destab: p/CIP protein destabilization | Q05BA5 | F442A p/CIP-EGFP cells, EGFP fluorescence, 16 h | decrease of EGFP signal, % at 10 µM | hit rate 0.01% among 290,000;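 active = EGFP signal decrease of at least 30% at 10 µM or well 3 SD below plate mean, unless failing retest; inactive = the rest, including hits failing retest or dose response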
GPR7 antag conf: human GPR7 antagonism, confirmation assay; shares compounds with GPR7 antagonist; GPR7-expressing cells, calcium fluorescence antagonist mode; inhibition, % at 4.4 µM; hit rate 52% among 2,400; in the data active = inhibition above about 24%;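 note: stimulated with the GPR7 agonist NPW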
MCHR1 antag: MCHR1 (human) antagonism in GPR7 counter-screen; MCHR1-expressing cells, fluorescence antagonist assay; AID 2148; inhibition, % at 4.4 µM; shares compounds with GPR7 antagonist; hit rate 62% among 2,400; in the data active = inhibition above about 22%
Numbers stand for hits; - = inactive; ? = inconclusive; . = no result shown.

SMILES	Pemphigus Ab inh	CHT block	GPR7 antagonist	CHT PAM	T cell modulator	pCIP destab	GPR7 antag conf	MCHR1 antag
O=NN(CCc1ccncc1)c1ccc(OCc2ccccc2)cc1	-	-	24.8	-	-	-	49.6	43.3
Cc1cccc(NC(=O)CNC(=O)c2cc(S(=O)(=O)N(C)C)ccc2N2CCCC2)c1C	-	.	.	.	.	.	.	.
COc1ccccc1-c1ccc(SCc2ccc([N+](=O)[O-])cc2)nn1	-	-	-	-	-	-	.	.
O=C1NC(=S)S/C1=C/c1ccc(OC(=O)c2ccco2)cc1	-	-	28	-	-	-	-	23
CCCSc1ccc2nc(NC(=O)OC)[nH]c2c1	-	-	29	-	-	-	40	28
Cc1cc(C2C(=O)NC(=O)C2=O)c(C)cc1Br (centres undefined)	-	.	.	.	.	.	.	.
COc1cccc(C2CC(c3ccc(Cl)cc3Cl)n3nc(N)nc3N2)c1 (centres undefined)	-	-	26.9	-	-	-	-	-
CC(C)(C)S(=O)N1Cc2cc(CO)cc(-c3ccccc3)c2[C@@H]1CCO (some centres undefined)	-	.	.	.	.	.	.	.
CCCn1c(SCc2nc(-c3cccs3)no2)nnc1-c1ccncc1	-	-	-	-	-	-	.	.
CC1CC(C)(C)CC2(C1)NC(=O)N(CC(=O)N1CCN(S(=O)(=O)c3ccc(F)c(F)c3F)CC1)C2=O (centres undefined)	-	.	.	.	.	.	.	.
CCOC(=O)c1c(C)[nH]c(C(=O)OC(C)C(=O)NC2(C#N)CCCCC2)c1C (centres undefined)	-	.	.	.	.	.	.	.
Cc1ccc2[nH]cc(S(=O)(=O)c3ccc(C)c(C)c3)c(=O)c2c1	-	-	-	-	-	-	.	.
CN(c1ccccc1)S(=O)(=O)c1ccc(C(=O)NCCc2ccc(F)cc2)cc1	.	-	27	-	-	-	-	-
CCc1nc2cccnc2n1-c1ccc(CC(=O)O)cc1	-	-	-	-	-	-	.	.
CCc1ccc(C2CC(c3ccccc3Cl)Nc3nc(N)nn32)cc1 (centres undefined)	-	-	30.3	-	-	-	42.3	-
COc1ccc2cc(CN(C)C(=O)CN3C(=O)NC4(CCCC4)C3=O)ccc2c1	-	.	.	.	.	.	.	.
CC(C)NS(=O)(=O)c1ccc(NC(=O)C(C)Oc2ccc(C(=O)c3ccccc3)cc2)cc1 (centres undefined)	-	-	91	-	-	-	92	96
COc1ccccc1CCNC(=O)C(=O)NCC1OCCN1S(=O)(=O)c1ccc(F)cc1 (centres undefined)	-	-	28	-	-	-	-	-
COc1cc(NCCCn2cnc3c(OC)ncnc32)cc(OC)c1OC	-	.	.	.	.	.	.	.
CCS(=O)(=O)c1nc(S(=O)(=O)c2ccc(C)cc2)c(N2CCC(C)CC2)s1	.	-	22	-	-	-	-	49
CC(C)C(NC(=O)c1ccccc1)C(=O)NCc1ccccn1 (centres undefined)	-	-	35.1	-	-	-	-	-
COc1ccc(C(=O)c2ccc3oc(-c4ccc(OC)cc4)c(-c4ccc(O)cc4)c3c2)cc1	.	.	.	.	-	.	.	.
N#CCSc1ccccc1NC(=O)COC(=O)C1CCN(C(=O)c2ccc(Cl)cc2)CC1	-	.	.	.	.	.	.	.
CC(C)COC(=O)N(C)C[C@@H]1OCc2cnnn2CCCC(=O)N([C@H](C)CO)C[C@H]1C	-	.	.	.	.	.	.	.
O=[N+]([O-])c1cccc(NC(=S)Nc2nc(-c3ccccc3Cl)cs2)c1	-	-	27	-	-	-	42	55
SMILES	Pemphigus Ab inh	CHT block	GPR7 antagonist	CHT PAM	T cell modulator	pCIP destab	GPR7 antag conf	MCHR1 antag
Cc1ccc(C)c(CN2C(=O)CSc3ccc(C(=O)N4CCCC4)cc32)c1	-	-	-	-	-	-	.	.
COc1ccc(-c2cc(=O)c3ccccc3s2)cc1	-	-	35	-	-	-	-	27
COCCn1c(SCC(=O)N2CCCc3ccccc32)nc2c(c1=O)SC(C)C2 (centres undefined)	-	-	-	-	-	-	.	.
CN1CCc2c(n(CC(O)CNCc3ccccc3)c3ccccc23)C1=O (centres undefined)	-	-	-	-	-	-	.	.
CCOc1ccc(C(C)NC(=S)NCc2ccc(Cl)cc2)cc1 (centres undefined)	-	-	29.9	-	-	-	61.4	69.6
O=C(Nc1ccccc1N1CCN(c2ccccc2)CC1)c1ccccc1	-	-	22.2	-	-	-	-	45.0
COCCn1c(=S)[nH]c2cc(C(=O)NC3CCCCC3C)ccc2c1=O (centres undefined)	-	.	.	.	.	.	.	.
COc1ccc(-c2ccc(CN3C(C(C)C)C(=O)N(Cc4cn(CCC5OCCO5)nn4)CCS3(=O)=O)cc2)cc1 (centres undefined)	-	.	.	.	.	.	.	.
O=C(Nc1ccccc1)Nc1ccc(Cl)c([N+](=O)[O-])c1	-	-	26.1	-	-	-	58.5	64.6
CSc1ncnc2c1ncn2CCCNCc1ccc(C)o1	-	.	.	.	.	.	.	.
c1ccc2c(c1)nc(NCc1ccc3c(c1)OCO3)n2CCN1CCOCC1	-	-	-	-	-	-	.	.
Cc1ccc(NC(=O)CSc2nnc(-c3ccncc3)n2C)cc1C	-	-	83.1	-	-	-	-	-
OCC[C@@H]1C[C@H](O)[C@@H](O)[C@@]2(OCc3cc(C(F)(F)F)ccc32)O1	-	.	.	.	.	.	.	.
COc1ccc2nc3n(c(=O)c2c1)-c1ccccc1C(=O)NC3Cc1ccccc1 (centres undefined)	.	.	.	.	-	.	.	.
CN1N=C(N)c2cn(C3OC(COP(=O)(O)O)C(O)C3O)c3ncnc1c23 (centres undefined)	-	.	.	.	.	.	.	.
CC(=O)Nc1c(Cl)cc2c(c1Cl)C(=O)c1ccccc1-2	-	.	.	.	.	.	.	.
CN(c1ccccc1)S(=O)(=O)c1cccc(C(=O)OCC(=O)NCc2ccccc2)c1	-	.	.	.	-	.	.	.
COc1ccc(NCc2nnc(SCCN3CCCCC3)n2-c2ccc(C)cc2)cc1	-	-	-	-	-	-	.	.
COc1ccccc1CN(C)C(=O)c1ccc(COc2ccccc2)cc1	-	-	-	-	-	-	.	.
c1ccc2c(c1)Sc1cnccc1N2CC1CO1 (centres undefined)	-	.	.	.	.	.	.	.
c1nc2sc3c(c2c2nnnn12)CCC3	-	-	-	-	-	-	.	.
Cc1noc(C)c1S(=O)(=O)N(C)C[C@H]1OCCCC[C@H](C)Oc2ccc(NC(=O)CCCN(C)C)cc2C(=O)N([C@H](C)CO)C[C@@H]1C	-	.	.	.	.	.	.	.

Bioassay records: PubChem BioAssay, several laboratories
